The text below walks through data of ChEMBL document CHEMBL3243955, “A novel synthesis and biological activity of several 5-halo-5'-amino analogues of deoxyribopyrimidine nucleosides” (J Med Chem, 1978).

Active and inactive are the calls of the source. The calls are words filed in the database; no cut-off is given here.

The subject of data set [1] is Vero. Kind of data set: (§1) Cytotoxicity against African green monkey Vero cells at 50 uM after 3 days by haemocytometry. The settings on record: chlorocebus sabaeus, vero, 72 h, 50 µM. It is filed as cell-based. An outline of the steps: (§2)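 Uninfected Vero cells were seeded at 0.1 confluency in Dulbecco's medium with 10% fetal calf serum and incubated 1 day at 37 °C in 5% CO2. Compound was then added in growth medium. Duplicate flasks were harvested at once and then daily for 3 days by trypsin (0.125%)/EDTA (0.02%) for 15 min at 37 °C, dispersed, and stained with trypan blue. Cells were counted by haemocytometer.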

In data set [2] the test system is Human alphaherpesvirus 1. Description: Antiviral activity against HSV1 CL101 infected in African green monkey Vero cells assessed as plaque forming unit at 50 uM after 40 hrs relative to control. It is filed as functional. Conditions: Human alphaherpesvirus 1, CL101, Vero. An outline of the steps:
(§3)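 After 1 h adsorption at 37 °C, the inoculum was removed and cells washed with PBS. Compound was added in serum-supplemented medium and cultures incubated 40 h at 37 °C. Virus was released by one freeze–thaw and titrated by plaque assay on Vero cells. Percent inhibition was pfu relative to drug-free cultures.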

Data set [3] concerns Vero. Description: Cytotoxicity against African green monkey Vero cells at 800 uM after 3 days by haemocytometry. It counts as cell-based. Conditions: chlorocebus sabaeus, 72 h. The essentials:
as §2

The subject of data set [4] is CCRF S-180. Description: Cytotoxicity against mouse S180 cells at 400 uM after 18 to 42 hrs relative to control. It counts as functional. The essentials:
(§4)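 Mouse sarcoma 180 suspension cultures in Fischer's medium with 10% horse serum, 37 °C, humidified 5% CO2 (generation time ~18 h). Compound was added to exponential-phase cells at ~2 × 10⁴ cells/mL. Increase in cell number was measured after 18 and 42 h. Percent inhibition was calculated relative to drug-free control.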

A short description of data set [5]: (§5) Cytotoxicity against African green monkey Vero cells at 400 uM after 3 days by haemocytometry. It is filed as cell-based. The settings on record: chlorocebus sabaeus, Vero cells; read-out: INH. An outline of the steps:
as §2

In data set [6] the test system is Human alphaherpesvirus 1. Kind of data set: Antiviral activity against HSV1 CL101 infected in African green monkey Vero cells assessed as plaque forming unit at 400 uM after 40 hrs relative to control. It counts as functional. The settings on record: Human alphaherpesvirus 1, CL101, Vero. The essentials:
as §3

Data set [7] relates to Vero. Kind of data set: Cytotoxicity against African green monkey Vero cells at 1 uM after 3 days by haemocytometry. It counts as cell-based. The settings on record: chlorocebus sabaeus, 72 h. An outline of the steps:
as §2

In data set [8] the test system is Human alphaherpesvirus 1. Description: Antiviral activity against HSV1 CL101 infected in African green monkey Vero cells assessed as plaque forming unit at 1 uM after 40 hrs relative to control. It is filed as functional, organism-based. An outline of the steps: as §3
The test system of data set [9] is CCRF S-180. Kind of data set: Cytotoxicity against mouse S180 cells at 1 uM after 18 to 42 hrs relative to control. It counts as functional. The essentials: as §4
The subject of data set [10] is Vero. The description is as §5. It counts as cell-based. The settings on record: chlorocebus sabaeus, vero, 72 h, 400 µM. An outline of the steps:
as §2

A short description of data set [11]: as §1. It is filed as cell-based. Conditions: chlorocebus sabaeus, Vero cells; read-out: INH. An outline of the steps: as §2
In data set [12] the test system is CCRF S-180. Kind of data set: Cytotoxicity against mouse S180 cells at 50 uM after 18 to 42 hrs relative to control. It is filed as functional. An outline of the steps:
as §4

Data set [13] concerns Vero. Kind of data set: Cytotoxicity against African green monkey Vero cells at 200 uM after 3 days by haemocytometry. It is filed as cell-based. Conditions: chlorocebus sabaeus, 72 h.
For data set [14], the system named is Human alphaherpesvirus 1. Description: Antiviral activity against HSV1 CL101 infected in African green monkey Vero cells assessed as plaque forming unit at 200 uM after 40 hrs relative to control. It counts as functional. Conditions: Human alphaherpesvirus 1, CL101, Vero. An outline of the steps:
as §3

Data set [15] concerns CCRF S-180. Description: Cytotoxicity against mouse S180 cells at 200 uM after 18 to 42 hrs relative to control. It counts as functional, cell-based. An outline of the steps:
as §4

A short description of data set [16]: Cytotoxicity against African green monkey Vero cells at 0.1 uM after 3 days by haemocytometry. The settings on record: chlorocebus sabaeus, read-out: INH. It is filed as cell-based. The essentials: as §2
Data set [17] has as its system CCRF S-180. Kind of data set: Cytotoxicity against mouse S180 cells at 0.1 uM after 18 to 42 hrs relative to control. It is filed as functional. The essentials: as §4
Data set [18] deals with CCRF S-180. Description: Cytotoxicity against mouse S180 cells at 0.01 after 18 to 42 hrs relative to control. It counts as functional. The essentials:
as §4

Data set [19] relates to Vero. Kind of data set: Cytotoxicity against African green monkey Vero cells at 0.01 uM after 3 days by haemocytometry. The settings on record: chlorocebus sabaeus, 72 h. It counts as cell-based. An outline of the steps: as §2
Data set [20] concerns Vero. Kind of data set: Cytotoxicity against African green monkey Vero cells at 1600 uM after 3 days by haemocytometry. It is filed as cell-based. Conditions: chlorocebus sabaeus, 72 h. An outline of the steps:
as §2

Data set [21] relates to CCRF S-180. Kind of data set: Cytotoxicity against mouse S180 cells at 1600 uM after 18 to 42 hrs relative to control. It counts as functional, cell-based. An outline of the steps:
as §4

For the compound `Nc1nc(=O)n([C@H]2C[C@H](O)[C@@H](CO)O2)cc1I` [IBACITABINE], the Activity result in the data set on Vero [1] and in the data set on Vero [3] was “Non-toxic” throughout. In addition, the inhibition at 50 µM with Human alphaherpesvirus 1 [2] was determined as 99.5%.

As for `[N-]=[N+]=NC[C@H]1O[C@@H](n2cc(F)c(O)nc2=O)C[C@@H]1O`, the inhibition at 400 µM is 100% with CCRF S-180 [4] and 5% in the data set with Human alphaherpesvirus 1 [6]. Further, the cytotoxicity at 72 h, 400 µM in data set [5] is 100%.

In the case of `NC[C@H]1O[C@@H](n2cc(F)c(=O)[nH]c2=O)C[C@@H]1O`, the Activity entry in the data set with Vero [7] is “Non-toxic”. The values for the inhibition at 400 µM in the data set on CCRF S-180 [4] and in the data set with Human alphaherpesvirus 1 [6] were 100% and 85.6%, respectively. For the same compound, in data set [5], the cytotoxicity at 72 h, 400 µM is 100%. In addition, the inhibition entry with Human alphaherpesvirus 1 [8] was “inactive”. Besides, 1 µM produced 100% inhibition in the data set with CCRF S-180 [9].

With `NC[C@H]1O[C@@H](n2cc(Cl)c(O)nc2=O)C[C@@H]1O`, the inhibition result in the data set on CCRF S-180 [4] was “inactive”. The Activity result in the data set with Vero [10] is “Non-toxic”. In the data set on Human alphaherpesvirus 1 [6], the inhibition at 400 µM was found to be 74.3%.

Consider `O=c1[nH]c(=O)n([C@H]2C[C@H](O)[C@@H](CO)O2)cc1I` [IDOXURIDINE], for which, in data set [11], the cytotoxicity at 72 h, 50 µM turned out to be 100%. In addition, the inhibition at 50 µM in the data set with CCRF S-180 [12] came out at 100%; with Human alphaherpesvirus 1 [2] it was 99.5%.

In the case of `[N-]=[N+]=NC[C@H]1O[C@@H](n2cc(I)c(N)nc2=O)C[C@@H]1O`, the Activity entry in the data set with Vero [13] is given as “Non-toxic”. For the same compound, in the data set with Human alphaherpesvirus 1 [14], the inhibition at 200 µM came to 37.5%. The inhibition entry with CCRF S-180 [15] is “inactive”.

As for `O=c1[nH]c(=O)n([C@H]2C[C@H](O)[C@@H](CO)O2)cc1F` [FLOXURIDINE], the cytotoxicity at 72 h, 0.1 µM in [16] was 100%. The compound also displayed an inhibition at 0.1 µM in the data set on CCRF S-180 [17] of 100%. For the same compound, the “inhibition (INH)” value in the data set on CCRF S-180 [18] turned out to be 100%. Moreover, in the data set on Vero [19], the Activity result is on record as “Non-toxic”. Further, the inhibition at 400 µM in the data set with CCRF S-180 [4] came to 100%; in the data set on Human alphaherpesvirus 1 [6], 84.3%. Further, the cytotoxicity at 72 h, 400 µM in [5] worked out at 100%.

Take `NC[C@H]1O[C@@H](n2cc(Br)c(O)nc2=O)C[C@@H]1O`: the Activity entry with Vero [13] is reported as “Non-toxic”. In addition, the inhibition at 200 µM in the data set on Human alphaherpesvirus 1 [14] worked out at 86.2%. The inhibition result with CCRF S-180 [15] is “inactive”.

For the compound `NC[C@H]1O[C@@H](n2cc(I)c(N)nc2=O)C[C@@H]1O`, the Activity result with Vero [20] and in the data set on Vero [10] was “Non-toxic” each time. Besides, the inhibition entry in the data set with CCRF S-180 [21] and in the data set with CCRF S-180 [4] was “inactive” in each case. The inhibition at 400 µM in the data set with Human alphaherpesvirus 1 [6] worked out at 92.8%.

Broadly, the inhibition is the relative decrease from the control value, in per cent.
